Bioassay records (PubChem)
Rows were chosen to be rich in hits. Some 2.3% of all compounds tested hit in one or more screens of this group.
CSN deneddyl inh: inhibitors of CSN-mediated cullin deneddylation, primary screen, biochemical, fluorescence polarization, uHTS; COP9 signalosome complex subunit 5 (Homo sapiens), Q92905; Purified CSN, SCF-Nedd8-OG deneddylation; inhibition, % at 12.5 µM; 360,000 compounds, 0.38% hits; AID 651999, 2013;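 active = pattern-corrected inhibition above about 35%, with an unprinted fluorescence ratio check between 0.5 and 1.5, limit read from the data, passing the limit was not always enough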;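 note: 0% = enzyme with substrate and 100% = substrate without enzyme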
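Test system: purified human Csn5 enzyme expressed in HEK293T cells. Amount: 0.24 nM enzyme. Reagent: SCFSkp2-Nedd8OG substrate at 10 nM final. Schedule: 90 min incubation of compound, enzyme and substrate at room temperature. Detection: fluorescence polarization. Read-out: % inhibition of substrate cleavage by Csn5.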
HNF4A DNA FP: change in binding of human HNF4A to DNA, primary screen, biochemical, fluorescence polarization, FITC-DNA; activity change, % at 10 µM; Hepatocyte nuclear factor 4-alpha (Homo sapiens), P41235; 1 h; 360,000 compounds, 0.3% hits; in the data active = activity change above about 30%, passing the limit was not always enough
Target sequence (P41235 whole entry, looked up): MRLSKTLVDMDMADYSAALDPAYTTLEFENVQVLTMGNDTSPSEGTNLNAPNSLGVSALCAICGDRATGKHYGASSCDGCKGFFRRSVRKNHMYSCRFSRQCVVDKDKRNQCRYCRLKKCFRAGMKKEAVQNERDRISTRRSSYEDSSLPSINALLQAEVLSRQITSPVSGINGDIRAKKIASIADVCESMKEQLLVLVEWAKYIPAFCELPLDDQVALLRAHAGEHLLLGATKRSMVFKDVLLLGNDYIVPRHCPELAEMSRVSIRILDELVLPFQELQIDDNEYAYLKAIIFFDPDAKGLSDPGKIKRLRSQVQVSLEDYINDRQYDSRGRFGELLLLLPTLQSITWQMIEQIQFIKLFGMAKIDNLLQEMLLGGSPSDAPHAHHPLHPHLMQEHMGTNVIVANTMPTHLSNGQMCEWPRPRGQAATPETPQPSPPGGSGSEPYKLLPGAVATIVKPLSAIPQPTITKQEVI
Rpn11 block: Rpn11 (PSMD14) deubiquitinase inhibitors, primary screen, biochemical, fluorescence polarization, uHTS; 26S proteasome non-ATPase regulatory subunit 14 (Homo sapiens), O00487; 360,000 compounds, 0.59% hits; inhibition, % at 20 µM; human 26S proteasome, Ub4-pepOG fluorescence polarization; 20S core pre-blocked with epoxomicin;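 active = inhibition at 20 µM, scaled to each plate's controls, above about 33%, limit read from the data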
Myeloid diff MLP: induction of myeloid progenitor differentiation, primary screen, cell-based, flow cytometry, MLPCN library; AID 624256, 2012; ER-HoxA9 myeloid progenitors, lysozyme-GFP differentiation; 360,000 compounds, 1% hits; calls only at 10 µM;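 active = normalized GFP-positive differentiation at or above the plate's own cutoff, the solvent-only control mean plus 3 SD; inconclusive = no clear call, values can overlap the other calls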;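 note: cells exposed to compound for four days before flow analysis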
TPT1 inh: Candida albicans TPT1 enzyme inhibitors, primary screen, biochemical, fluorescence polarization | recombinant caTPT1, FP RNA substrate dephosphorylation | 300,000 compounds, 0.81% hits | inhibition, % at 5 µM | tRNA 2'-phosphotransferase TPT1 (Candida albicans SC5314);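 active = inhibition above the mean of all tested compounds plus 3 SD, set per screening campaign, cut at about 24% in these data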;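 note: plate controls were DMSO alone for no effect and ferristatin control at 100 nM for full effect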
An asterisk follows results filed as active; i = inactive; ? = inconclusive; · = no result shown; + = active, no number.

SMILES	CSN deneddyl inh	HNF4A DNA FP	Rpn11 block	Myeloid diff MLP	TPT1 inh
CCCCN(C(=O)CSc1nnc2ccccn12)c1c(N)n(Cc2ccccc2)c(=O)[nH]c1=O	2	-6	10	+	-1
O=C(CNC(=O)c1ccc(S(=O)(=O)N2CCCC2)cc1)N/N=C/c1ccco1	-2	2	-2	i	0
COc1ccc([N+](=O)[O-])cc1/C=N/NC(=O)Cc1ccccc1	-8	2	-7	i	-1
CSCCC(NC(=O)c1ccccc1)C(=O)NCCCSc1ccccc1 (stereo unspecified)	-1	-1	-6	i	·
COc1cc2[nH]c(=O)n(CCC(=O)N3CC=C(c4ccccc4)CC3)c(=O)c2cc1OC	1	4	-3	i	15
CCOC(=O)c1nc2cc3n(c(C)c-2c1C)C(C)C(C)=C3C (stereo unspecified)	5	5	1	i	8
CN1CCCN(S(=O)(=O)c2cccc(C(F)(F)F)c2)c2nc3ccccc3nc21	11	-1	0	+	·
Clc1ccc(NCc2ccsc2)cc1	·	·	·	·	1
O=c1cnnc(Nc2cccc(F)c2)[nH]1	3	0	4	+	4
O=C(NCc1ccc(F)cc1)c1cnn2ccccc12	0	-5	0	i	0
O=S(=O)(NCc1cn2ccsc2n1)c1ccc(Oc2ccccc2)cc1	-4	-1	-4	+	-1
COc1ccc(-c2cc(=O)c3cc(OC)ccc3[nH]2)cc1	-1	4	-16	+	3
CCN(CC(=O)Nc1c(C(=O)OC)[nH]c2ccc(Cl)cc12)c1ccc2c(c1)OCO2	-5	-8	-20	+	-26
COC(=O)[C@@]12C[C@@H](CC(=O)NCCC(C)C)C(=O)N(Cc3cccc4ccccc34)C1=CCC(C)(C)C2	1	4	·	i	·
CC1C(=O)NN=C1C(=O)N/N=C\C(Br)=C\c1ccccc1 (stereo unspecified)	0	-3	1	+	·
O=[N+]([O-])c1ccc(C=CC=Cc2ccccc2)cc1	36*	26	·	i	·
CCN(CC)S(=O)(=O)c1ccc(N2Cc3ccccc3C2=N)cc1	12	-1	38	+	0
CCC(C)Sc1cc(-c2nc3ccccn3c2NC2CCCCC2)ccc1OC (stereo unspecified)	4	7	2	i	-2
Cc1ccc(C(=O)N/C(=C\c2ccc(-c3ccc(Br)cc3)o2)C(=O)NCCCN(C)C)cc1	1	1	-14	+	8
COC(=O)CCC(=O)OC1(C)C(=O)C=C2C=C(c3ccsc3)OC=C2C1=O (stereo unspecified)	38*	8	1	i	10
CCc1cccc(CC)c1NC(=O)c1cccc(NC(=O)c2ccccc2)c1	0	5	9	+	-2
COc1ccccc1NC(=O)C(=O)N/N=C/c1ccc([N+](=O)[O-])s1	9	-2	0	+	·
CCOC(=O)C1=C(c2ccccc2)NC(=O)NC1c1ccc(OC)cc1 (stereo unspecified)	107*	-4	1	i	-2
C=CCSc1nc(-c2ccc3c(c2)OCO3)cc(C(F)(F)F)c1C#N	6	-2	-6	i	-1
COc1ccccc1Cc1c(-c2ccc(C#N)cc2)nc2c(Cl)cc(C(F)(F)F)cn12	46*	61	·	+	·
SMILES	CSN deneddyl inh	HNF4A DNA FP	Rpn11 block	Myeloid diff MLP	TPT1 inh
CC1CCCCC1N1CN=C(Nc2nc3ccccc3s2)NC1 (stereo unspecified)	-4	5	-10	+	-1
O=c1[nH]ncc2c3ccccc3n(Cc3ccc(F)cc3)c12	-1	4	7	i	3
C#CCOCCOCCOCCNc1nc(N2CCN(C(=O)CCCCCCCCCCNC(=O)[C@H](CCCCN)n3cc(C)nn3)CC2)nc(N2CCN(C(=O)CCCCCCCCCCNC(=O)[C@@H]([C@H](C)CC)n3cc(CCCCCN)nn3)CC2)n1	111*	165	67*	i	-3
COc1cc(OC)c(C2C=CC(=O)CC2)c(OC)c1 (stereo unspecified)	-1	-1	·	i	·
COc1ccc(-n2nnnc2C(c2cccc(OC)c2OC)N2CCN(C/C=C/c3ccccc3)CC2)cc1 (stereo unspecified)	0	4	-3	i	·
COc1ccc(/C=C/c2ccc3ccccc3[n+]2C)cc1OC	-3	1	13	+	19
O=C(NCc1nnnn1-c1ccc(F)cc1)c1ccc2ccccc2c1	-2	7	-4	i	·
O=C(CNC(=O)N1CC(=O)Nc2ccccc21)NCCc1c[nH]c2ccccc12	-5	2	-3	i	-1
CCOC(=O)N1CCN(C(=O)c2ccc3c(=O)n(Cc4ccccc4OC)c(=S)[nH]c3c2)CC1	2	-1	-10	i	0
O=C(O)c1cccc2c1C(=O)c1ccccc1-2	2	-5	-2	i	0
COc1ccc(CCN2C(=O)CCC2(C)c2nnnn2-c2ccc3c(c2)OCCO3)cc1OC (stereo unspecified)	-4	3	·	i	·
Cc1nc2nc(SCC(=O)NCCCN3CCCCCC3)nn2c(C)c1Cc1ccccc1	88*	68*	-4	i	-2
O=C(COc1cccnc1[N+](=O)[O-])N1N=C(c2ccc(Cl)cc2)CC1c1ccco1 (stereo unspecified)	3	-1	-8	+	-7
C[C@@H]1CN([C@@H](C)CO)C(=O)CCCn2nncc2CO[C@@H]1CN(C)S(=O)(=O)c1ccc(Oc2ccccc2)nc1	2	-2	-6	i	·
O=C(CCN1Cc2ccccc2C1)c1ccc2c(c1)OCCO2	-2	7	26	i	2
N#CCSc1ncnc2sc3c(c12)CCC3	38*	9	5	i	12
O=C(Nc1cc2c(oc1=O)CCCC2=O)c1ccc(Cl)cc1	32	-33	2	i	4
Cc1ccc(C(=O)N2CCN(S(=O)(=O)N3CCCCC3)CC2)cc1	4	2	-2	i	1
O=C1C=C(C#Cc2ccccc2)C[C@@H](c2ccc(F)cc2)C1	-3	2	-2	i	·
O=C1c2cccc([N+](=O)[O-])c2C(=O)N1CCO	5	0	-2	+	1
O=C(CCS(=O)(=O)c1ccccc1)Nc1ccc(N2CCN(Cc3ccccc3)CC2)cc1	2	-4	-1	+	·
C/C(=N\NC(=O)c1ccc([N+](=O)[O-])cc1)c1cc2ccccc2oc1=O	1	0	-7	i	-2
